Data set [1] deals with TgME49-Fluc. In words: Luciferase-based tachyzoite growth inhibition assay. The class given is cell-based, Toxoplasma gondii. Particulars: for EC50: read-out: TgM49 EC50.
Data set [2] relates to Tg68pBAG1:nLuc,DHFR bradyzoites. In words: In vitro differentiated bradyzoite growth inhibition. The format is cell-based, Toxoplasma gondii. Particulars: for EC50: Toxoplasma gondii.
The subject of data set [3] is TgME49-Fluc. The experiment in a line: Time dependent tachyzoite inhibition, 4 h washout vs 72 h continuous. The class given is cell-based, Toxoplasma gondii. Particulars: vs continuous 72 h.
The subject of another data set is TgME49-EW bradyzoites. In words: Ex vivo purified. The format is cell-based, Toxoplasma gondii. To be noted: 3X EC90, 4 h washout vs continual treatment.
For the next data set, the system named is TgME49-EW intact cysts. The experiment in a line: Intact tissue cyst treatment and plaque outgrowth assay. The format is cell-based, Toxoplasma gondii. The essentials:
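Percoll-purified brain tissue cysts (10 per compound) were exposed to 3xEC90 in tubes at 37°C for 4 or 24 h, then washed 3× with PBS. Bradyzoites were freed by acid-pepsin, neutralized, and split into parallel 6-well plates with compound (constant) or without (washout). Plates ran 12−14 days at 37°C, 5% CO2. Plaques were ethanol-fixed, crystal-violet stained, counted by microscopy and normalized to the DMSO control.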

The next data set deals with THP-1 cells. In words: Host cell cytotoxicity, THP-1. The format is cell-based, human. The essentials:
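THP-1 cells were seeded at 10×10^3/well and differentiated with 10 ng/mL PMA for 24 h before compound addition. Compounds were given as a 10-dose 3-fold series from a 120 μM 2x working solution for 72 h at 37°C, 5% CO2. Viability was read by CellTiter-Glo luminescence.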

The test system of another data set is HepG2 cells. In words: Host cell cytotoxicity, HepG2. The format is cell-based, human.
The test system of another data set is TgRH-PheRS[L497I]-FLuc. In words: Growth inhibition of PheRS L497I resistant line vs parental line. The class given is cell-based, Toxoplasma gondii. Particulars: EC50 fold resistance, TgL497I vs parental TgRHΔhxgprtΔku80. Put shortly: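 Firefly-luciferase tachyzoites were used: the PheRS[L497I] line, made in the parental TgRHΔΔ-FLuc (type I) strain, and the parental line itself. Each well of confluent HFF got 5×10^3 fresh tachyzoites and a 3-fold compound series, at 0.1% DMSO final. After 72 h at 37°C, cells were lysed and luciferase read. […] FR = resistant EC50 / parental EC50.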

Data set [4] can be described thus: Plasma protein binding. The format is in vitro ADME. Particulars: CD-1 mouse plasma.
The nature of data set [5]: Plasma protein binding. The class given is in vitro ADME.
The nature of another data set: Brain homogenate binding. The format is in vitro ADME. Particulars: CD-1 mouse brain homogenate.
The nature of data set [6]: Microsomal stability, mouse liver microsomes. The format is in vitro ADME.
In the next data set the target is hERG (Homo sapiens, UniProt Q12809). The experiment in a line: hERG inhibition in CHO cell. Particulars: read-out: hERG inhibition CHO cell IC50. The format is cell-based.
Sequence of hERG (Q12809 whole entry): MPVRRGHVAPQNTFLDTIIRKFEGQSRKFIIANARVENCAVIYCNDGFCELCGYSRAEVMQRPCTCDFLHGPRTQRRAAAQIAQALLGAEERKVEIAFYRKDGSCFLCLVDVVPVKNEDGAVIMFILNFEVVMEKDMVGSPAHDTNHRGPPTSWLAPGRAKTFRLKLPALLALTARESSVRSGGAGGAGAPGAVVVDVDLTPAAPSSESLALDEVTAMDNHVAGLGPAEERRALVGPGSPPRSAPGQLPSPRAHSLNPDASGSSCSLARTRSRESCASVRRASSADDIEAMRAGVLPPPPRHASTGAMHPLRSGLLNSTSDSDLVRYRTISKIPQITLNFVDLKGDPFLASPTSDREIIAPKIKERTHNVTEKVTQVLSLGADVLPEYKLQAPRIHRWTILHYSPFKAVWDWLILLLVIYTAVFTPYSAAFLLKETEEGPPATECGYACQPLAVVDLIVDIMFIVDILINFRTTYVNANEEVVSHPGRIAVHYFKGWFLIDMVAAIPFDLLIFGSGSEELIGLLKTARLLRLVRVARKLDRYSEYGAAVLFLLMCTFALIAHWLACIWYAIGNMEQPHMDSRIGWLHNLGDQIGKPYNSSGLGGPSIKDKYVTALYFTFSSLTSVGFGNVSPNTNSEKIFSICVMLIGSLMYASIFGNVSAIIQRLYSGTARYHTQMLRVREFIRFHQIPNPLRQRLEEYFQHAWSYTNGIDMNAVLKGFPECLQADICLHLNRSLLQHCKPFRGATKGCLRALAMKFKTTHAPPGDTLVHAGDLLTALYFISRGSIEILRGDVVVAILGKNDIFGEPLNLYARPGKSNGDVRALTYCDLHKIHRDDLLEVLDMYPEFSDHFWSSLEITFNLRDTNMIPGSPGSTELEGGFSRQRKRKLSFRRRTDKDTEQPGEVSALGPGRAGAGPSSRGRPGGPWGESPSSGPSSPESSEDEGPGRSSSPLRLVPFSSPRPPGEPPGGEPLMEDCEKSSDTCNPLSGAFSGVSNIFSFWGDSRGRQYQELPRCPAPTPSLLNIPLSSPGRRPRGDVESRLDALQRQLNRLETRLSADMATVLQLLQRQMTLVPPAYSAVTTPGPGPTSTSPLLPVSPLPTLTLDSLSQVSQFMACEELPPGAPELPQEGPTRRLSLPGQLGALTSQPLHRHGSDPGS
For a further data set, the system named is MDCK-MDR1. The class given is in vitro ADME.
Another data set can be described thus: Pharmacokinetics in mice. The format is in vivo, CD-1 mice. Particulars: 10 mg/kg PO. Put shortly:
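Fasted male CD-1 mice (3 per group) received a single oral 10 mg/kg dose as a suspension. Blood and brain were sampled at 1, 3 and 8 h. Plasma was obtained by centrifugation and stored below −20 °C. Plasma and brain concentrations were measured by LC−MS/MS. Parameters came from noncompartmental analysis, and brain/plasma ratio is given at the indicated time.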

In data set [7] the test system is TgME49-FLuc tachyzoites. Particulars: for Survivors / Culture positive / Plaque positive: n=8.
The subject of data set [8] is TgME49-FLuc tachyzoites. The class given is in vivo, Toxoplasma gondii. To be noted: Ifngr1-/- mice, 0.25 mg/ml in drinking water, n=11.
[9] abbreviates: Toxoplasma gondii, read-out: TgME49 EC90.
Setting [10] is: formulation A, na = not detected.
Setting [11] is: Experiment 1, 0.25 mg/ml in drinking water.

Read-outs that look alike come from different tables or passages of the source.

Regarding `O=C1C(O)=C([C@H]2CC[C@H](c3ccc(Cl)cc3)CC2)C(=O)c2ccccc21` [Atovaquone], the half-maximal effective concentration (EC50) with TgME49-Fluc [1] (Toxoplasma gondii) came to 0.071 µM; in [2] (pH 8.2, read-out: Tg68 EC50 (Alkaline)) it was 1.59 µM; in data set [2] (read-out: Tg68 EC50 (Glutamine)) it was 0.052 µM. The EC90 in the data set on TgME49-Fluc [1] (setting [9]) amounted to 0.163 µM. In addition, the “potency after 4 h treatment vs continuous treatment (in words)” value with TgME49-Fluc [3] was “only effective when used for 72 h treatment”. Besides, in the data set with TgME49-EW bradyzoites, the “inhibition of outgrowth of liberated bradyzoites (in words)” value is listed as “only active when used continuously”. Further, the “activity on intact cysts (in words)” value with TgME49-EW intact cysts (3X EC90, 24 h treatment) is “among the most effective compounds in this assay”.

Consider `COc1ccc(NC(=O)N2CCCCN3[C@H](CN(C)C)[C@H](c4ccc(C#Cc5ccccc5)cc4)[C@@H]3C2)cc1` [BRD7929], for which the concentration for an effect of 90% (EC90) in the data set on TgME49-Fluc [1] (read-out: Tg EC90, Table 3) was 0.134 ± 0.085 µM. Also, the EC50 on TgME49-Fluc [1] (ME49 expressing firefly luciferase, Table 2) stood at 0.041 µM. Also, the concentration for an effect of 90% (EC90) with TgME49-Fluc [1] (read-out: TgME49 EC90, ME49 expressing firefly luciferase, Table 2) was 0.139 µM. Moreover, in the data set on THP-1 cells (THP-1 CC50 / EC50 TgME49), the SSII was 24. In addition, the CC50 in the data set with THP-1 cells (read-out: THP-1 CC50, Table 2) was 1.01 µM. The compound further yielded an SI with HepG2 cells (HepG2 CC50 / EC50 TgME49) of 147. In addition, the CC50 with HepG2 cells (read-out: HepG2 CC50, Table 2) was 6.07 µM. For the same compound, in the data set with TgRH-PheRS[L497I]-FLuc, the “TgL497I EC50/ Parental EC50 (FR)” value is reported as 78. Besides, the “fold elevation of bradyzoite EC50 compared to tachyzoite conditions” value in data set [2] (in vitro differentiated bradyzoites vs tachyzoites) is reported as 3 to 5 fold. In “Plasma protein binding [4]”, the “Plasma protein binding % (CD-1 mouse)” value is 99.6%. In addition, the “Plasma protein binding % (human)” value in the data set “Plasma protein binding [5]” was determined as 99.56%. Besides, the “Brain Homogenate binding %(CD-1 mouse)” value in the data set “Brain homogenate binding” was found to be 99.98%. In addition, the “Eh (hepatic extraction)” value in [6] (calculated with mouse liver blood flow of 90ml/min/kg, second value of cell) was 0.40. Further, in [6] (mouse liver microsomes, first value of cell), the Microsomal stability mouse came out at 15.41 µL/min/mg. On hERG, the IC50 is 0.54 µM. Also, in the data set with MDCK-MDR1, the “MDCK-MDR1 Permeability A-B Papp” value is on record as 0.28 10^−6cm/s and the “MDCK-MDR1 Permeability B-A Papp” value is recorded as 9.62 10^−6cm/s. Moreover, the “Plasma Cmax/D” value in the data set “Pharmacokinetics in mice” (formulation A (75% PEG300, 25% D5W), na = not detected) was 40.6 ± 10.4 ng/mL. For the same compound, the “Mouse B/P (time)” value in “Pharmacokinetics in mice” (formulation A, 8h) is 4.4 (8h). Further, in “Pharmacokinetics in mice” (setting [10]), the “Brain AUClast/D” value was 807 ng·h/mL, the “Brain Cmax/D” value is 179 ± 60.7 ng/mL and the “Plasma AUClast/D” value was found to be 220.9 ng·h/mL. Besides, the “inhibition of outgrowth from intact cysts” value in the data set with TgME49-EW intact cysts (3X EC90, 24 h treatment followed by washing and plating without compound) is on record as “up to 50%”. The weight loss result with TgME49-FLuc tachyzoites [7] (Experiment 1, 10 mg/kg QD) is reported as “little weight loss”. The same compound yielded a Survivors with TgME49-FLuc tachyzoites [7] (Experiment 1, 10 mg/kg QD p.o. 4-10 DPI) of 8. In the data set with TgME49-FLuc tachyzoites [7] (Experiment 1, 10 mg/kg QD, outgrowth in HFF culture), this compound gave a Culture positive of 1. The Plaque positive in the data set with TgME49-FLuc tachyzoites [7] (Experiment 1, 10 mg/kg QD, plaquing assay after 14 days) is recorded as 1. The “EC50 of recovered parasites” value in the data set on TgME49-FLuc tachyzoites [7] (Experiment 1, 10 mg/kg QD, EC50 determination using TgME49 expressing firefly luciferase) was “No change”. Besides, in the data set on TgME49-FLuc tachyzoites [7] (Experiment 1, 10 mg/kg QD, brain homogenate outgrowth), the “mice harboring chronic infection (of 8)” value is recorded as 1.

Consider `CCc1nc(N)nc(N)c1-c1ccc(Cl)cc1` [Pyrimethamine], for which the EC50 in the data set with TgME49-Fluc [1] (Toxoplasma gondii) was 0.33 µM. The EC90 in the data set on TgME49-Fluc [1] (setting [9]) amounted to 0.551 µM. In addition, the “potency after 4 h treatment vs continuous treatment (in words)” value in the data set on TgME49-Fluc [3] is reported as “only effective when used for 72 h treatment”. Also, in the data set with TgME49-EW bradyzoites, the “inhibition of outgrowth of liberated bradyzoites (in words)” value is “only active when used continuously”.

For `Nc1ccc(S(=O)(=O)Nc2ncccn2)cc1` [Sulfadiazine], the “survival vs vehicle control” value in the data set with TgME49-FLuc tachyzoites [8] is “survived significantly longer”. Further, in the data set on TgME49-FLuc tachyzoites [7] (setting [11]), the weight loss result is given as “little weight loss”, the Culture positive is on record as 6, the Plaque positive worked out at 7 and the Survivors is given as 8. Also, the “mice harboring chronic infection (of 8)” value with TgME49-FLuc tachyzoites [7] (Experiment 1, sulfadiazine in drinking water) is recorded as 7.

Source of the values: paper PMC12415985 (Journal of medicinal chemistry, 2025).
